As usually defined, the IC50 is the concentration needed to halve the response being measured. High values mean weaker potency, low ones greater potency. Usually MIC stands for the lowest concentration that inhibits growth of the organism.

For data set [1], the system named is Staphylococcus aureus. As to the kind of experiment: Antibacterial activity against Staphylococcus aureus ATCC 29213 at 30 ug after 18 hrs by agar disk-diffusion method. In kind it is functional. The settings on record: ATCC 29213, 18 h, read-out: DIZ. In outline: (§1)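 Agar disk diffusion per CLSI: compound loaded on sterile 6 mm paper disks, dried, placed on Mueller Hinton agar lawned with bacteria at McFarland 0.5; cefotaxime positive and DMSO solvent controls; 37 °C for 18 h; zone of inhibition diameter measured to nearest whole mm.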
In general terms: Agar diffusion results depend on both activity and mobility in agar.

The next data set concerns Escherichia coli. As to the kind of experiment: Antibacterial activity against Escherichia coli ATCC 25922 at 5 to 100 ug after 18 hrs by agar disk-diffusion method. It is filed as functional, organism-based. In outline:
as §1

In another data set the test system is Pseudomonas aeruginosa. As to the kind of experiment: Antibacterial activity against Pseudomonas aeruginosa at 5 to 100 ug after 18 hrs by agar disk-diffusion method. It is filed as functional, organism-based. In outline:
as §1

In the next data set the test system is Candida albicans. As to the kind of experiment: Antifungal activity against Candida albicans ATCC 90028 at 30 ug after 24 hrs by agar disk-diffusion method. It is filed as functional. To be noted: ATCC 90028, 24 h, read-out: DIZ. The gist of the method:
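Candida disk diffusion on MHA with 2% glucose and 0.5 µg/mL methylene blue, following CLSI antifungal guidance; paper disks loaded with compound; incubated 37 °C for 24 h; zone of inhibition diameter read.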

The test system of data set [2] is Staphylococcus aureus. Nature of the data set: Antibacterial activity against Staphylococcus aureus ATCC 29213 after 18 hrs by broth microdilution method. It is filed as functional, organism-based. To be noted: ATCC 29213, 18 h. In outline:
(§2)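 Broth microdilution per CLSI for water-insoluble agents: twofold serial dilutions made in DMSO at 100x final, diluted in Mueller Hinton broth to 1% final DMSO; 5x10^5 cfu/mL bacteria exposed 18 h at 37 °C with positive, growth and sterility controls. MIC = lowest concentration giving complete growth inhibition (turbidity and XTT reduction); IC50 from OD600 dose-response inflection point.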

For data set [3], the system named is Staphylococcus aureus. As to the kind of experiment: Antibacterial activity against Staphylococcus aureus ATCC 29213 assessed as disruption of cell membrane at 0.5 times MIC after 18 hrs by scanning electron microscopic method. It is filed as functional, organism-based. In outline: (§3)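 Bacterial suspension (5x10^5 cfu/mL) exposed to compound at 0.5x and 1x MIC for 18 h at 37 °C alongside untreated control; centrifuged 10,000 rpm 10 min, pellets washed twice in normal saline, then processed for scanning electron microscopy.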

The test system of data set [4] is Staphylococcus aureus. As to the kind of experiment: Antibacterial activity against Staphylococcus aureus ATCC 29213 assessed as bleb formation at 0.5 times MIC after 18 hrs by scanning electron microscopic method. It is filed as functional, organism-based. The gist of the method: as §3
Data set [5] relates to Staphylococcus aureus. Nature of the data set: Antibacterial activity against Staphylococcus aureus ATCC 29213 assessed as shriveling at 0.5 times MIC after 18 hrs by scanning electron microscopic method. It is filed as functional, organism-based. The gist of the method: as §3
Data set [6] deals with Staphylococcus aureus. As to the kind of experiment: Antibacterial activity against methicillin/ciprofloxacin/chloramphenicol-resistant Staphylococcus aureus ATCC 1704 clinical isolate at 5 to 100 ug after 18 hrs by agar disk-diffusion method. It is filed as functional. In outline: (§4)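 CLSI agar disk diffusion: 5 to 100 µg compound loaded on 6 mm sterile paper disks, dried, placed on Mueller Hinton agar lawned with McFarland 0.5 bacterial suspension; cefotaxime positive and DMSO solvent controls run alongside; 18 h at 37 °C, inhibition zone diameter read to nearest whole mm.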

Data set [7] has as its system Staphylococcus aureus. Nature of the data set: Antibacterial activity against methicillin/ciprofloxacin/chloramphenicol-resistant Staphylococcus aureus ATCC 1704 clinical isolate after 18 hrs by broth microdilution method. The settings on record: ATCC 1704, 18 h. It is filed as functional, organism-based. The gist of the method: as §2
Data set [8] relates to Staphylococcus aureus. Nature of the data set: Antibacterial activity against methicillin/ciprofloxacin-resistant Staphylococcus aureus ATCC 2673 clinical isolate at 5 to 100 ug after 18 hrs by agar disk-diffusion method. It is filed as functional. In outline:
as §4

For data set [9], the system named is Staphylococcus aureus. As to the kind of experiment: Antibacterial activity against methicillin/ciprofloxacin-resistant Staphylococcus aureus ATCC 2673 clinical isolate after 18 hrs by broth microdilution method. In kind it is functional, organism-based. The settings on record: ATCC 2673, 18 h. The gist of the method:
as §2

In data set [10] the test system is Staphylococcus aureus. As to the kind of experiment: Potentiation of cefotaxime-induced antibacterial activity against Staphylococcus aureus ATCC 29213 assessed as decrease in cefotaxime MIC at 2 ug/ml after 18 hrs by checkerboard microdilution method relative to control. In kind it is functional. In outline:
(§5)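 Checkerboard microdilution: 5x10^5 cfu/mL bacteria exposed to twofold serial dilutions of compound and antibiotic, alone and combined (0.03–32 µg/mL), 18 h at 37 °C. ΣFIC: ≤0.5 synergy; >0.5–1 additive; >1–4 indifferent; >4 antagonism.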

Data set [11] concerns Staphylococcus aureus. Nature of the data set: Potentiation of amikacin-induced antibacterial activity against Staphylococcus aureus ATCC 29213 assessed as decrease in […] at 2 ug/ml after 18 hrs by checkerboard microdilution method relative to control. It is filed as functional. The gist of the method: as §5
(In general: In broth dilution the organism is exposed to a series of concentrations in liquid medium.)

For data set [12], the system named is Staphylococcus aureus. Nature of the data set: Potentiation of ciprofloxacin-induced antibacterial activity against Staphylococcus aureus ATCC 29213 assessed as decrease in […] at 2 ug/ml after 18 hrs by checkerboard microdilution method relative to control. It is filed as functional. In outline:
as §5

In data set [13] the test system is Staphylococcus aureus. As to the kind of experiment: Potentiation of vancomycin-induced antibacterial activity against Staphylococcus aureus ATCC 29213 assessed as decrease in […] at 2 ug/ml after 18 hrs by checkerboard microdilution method relative to control. In kind it is functional. The gist of the method: as §5
In data set [14] the test system is Staphylococcus aureus. Nature of the data set: Potentiation of cefotaxime-induced antibacterial activity against Staphylococcus aureus ATCC 29213 assessed as FICI index at 2 ug/ml after 18 hrs by checkerboard microdilution method relative to control. In kind it is functional. The gist of the method:
as §5

The subject of data set [15] is Staphylococcus aureus. As to the kind of experiment: Potentiation of amikacin-induced antibacterial activity against Staphylococcus aureus ATCC 29213 assessed as FICI index at 2 ug/ml after 18 hrs by checkerboard microdilution method relative to control. In kind it is functional. In outline: as §5
Data set [16] concerns Staphylococcus aureus. As to the kind of experiment: Potentiation of ciprofloxacin-induced antibacterial activity against Staphylococcus aureus ATCC 29213 assessed as FICI index at 2 ug/ml after 18 hrs by checkerboard microdilution method relative to control. In kind it is functional. The gist of the method: as §5
Data set [17] deals with Staphylococcus aureus. As to the kind of experiment: Potentiation of vancomycin-induced antibacterial activity against Staphylococcus aureus ATCC 29213 assessed as FICI index at 2 ug/ml after 18 hrs by checkerboard microdilution method relative to control. It is filed as functional. The gist of the method:
as §5

In data set [18] the test system is Staphylococcus aureus. Nature of the data set: Antibiofilm activity against Staphylococcus aureus ATCC 29213 after 18 hrs by XTT-menadione assay. In kind it is functional. In outline:
(§6)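 Biofilms grown 24 h at 37 °C from suspension at OD600 0.1 in tryptic soy broth with 1% glucose, washed twice with saline, exposed 18 h at 37 °C to twofold serial dilutions; growth and sterility controls. Read by XTT (0.5 mg/mL)–menadione (10 µM) in MHB, 1 h dark at 37 °C, absorbance 450 nm; MBIC50 and MBIC100 = 50% and 100% inhibition.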

Another data set has as its system HEK293. As to the kind of experiment: Cytotoxicity against HEK293 cells assessed as decrease in cell viability at 1 to 200 uM after 24 hrs by Alamar Blue assay. The settings on record: human, hek293, 24 h. In kind it is cell-based. In outline:
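HEK293 cells in DMEM HG, 10% FBS, 1% pen-strep, 37 °C 5% CO2, passage under 30, used at 80% confluency; seeded 1×10^4/well, after 24 h washed and treated 24 h with 1–200 µM in complete medium; alamar blue (0.15 mg/mL) added for 4 h, absorbance 570 and 600 nm; viability relative to untreated cells as 100%.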

Data set [19] relates to Staphylococcus aureus. Nature of the data set: Antibiofilm activity against Staphylococcus aureus ATCC 29213 at 128 ug/ml after 18 hrs by XTT-menadione assay relative to control. It is filed as functional. The gist of the method: as §6
For orientation: Tetrazolium assays rely on reduction of a dye to a coloured formazan, in cell work by metabolically active cells.

SMILES strings stand for the structures. Converted amounts (≈) assume the structure as drawn. The source made the active and inactive calls. The calls are words filed in the database; no cut-off is given here. Where only a bound is given, the exact number is not on record here.

`C[C@H](CCC(=O)NCCNCCNC(=O)CC[C@@H](C)[C@H]1CC[C@H]2[C@@H]3[C@H](O)C[C@@H]4C[C@H](O)CC[C@]4(C)[C@H]3C[C@H](O)[C@]12C)[C@H]1CC[C@H]2[C@@H]3[C@H](O)C[C@@H]4C[C@H](O)CC[C@]4(C)[C@H]3C[C@H](O)[C@]12C`: the zone of inhibition at 30 µg/disc in the data set on Staphylococcus aureus [1] was found to be 14 mm; with Candida albicans, 10 mm. Also, the outcome in the data set with Escherichia coli and in the data set with Pseudomonas aeruginosa was inactive. Moreover, the IC50 with Staphylococcus aureus [2] amounted to 2.87 µg/mL (≈ 3.25 µM); with Staphylococcus aureus [7], 4.36 µg/mL (≈ 4.93 µM); with Staphylococcus aureus [9], 2.18 µg/mL (≈ 2.47 µM). For the same compound, the results for the MIC with Staphylococcus aureus [2], with Staphylococcus aureus [7] and in the data set with Staphylococcus aureus [9] were 4 µg/mL (≈ 4.52 µM), 8 µg/mL (≈ 9.05 µM) and 4 µg/mL (≈ 4.52 µM), respectively. The outcome in the data set with Staphylococcus aureus [3], in the data set with Staphylococcus aureus [4] and in the data set with Staphylococcus aureus [5] was Active. Besides, the “diameter of the inhibition zone (DIZ)” value with Staphylococcus aureus [6] and with Staphylococcus aureus [8] was 13 mm each time. The “fold change (FC)” value with Staphylococcus aureus [10] was 33; with Staphylococcus aureus [11], 67; in the data set with Staphylococcus aureus [12] it was 17; in the data set on Staphylococcus aureus [13], 2. In addition, the “fractional inhibitory concentration index (FICI)” value in the data set with Staphylococcus aureus [14] was 0.53; in the data set on Staphylococcus aureus [15] it was 0.51; in the data set on Staphylococcus aureus [16], 0.56; in the data set on Staphylococcus aureus [17] it was 1. Besides, in the data set on Staphylococcus aureus [18], the MBIC100 worked out at 32 µg/mL. Besides, the Activity entry in the data set with HEK293 is “Non-Toxic”.

The compound `CN[C@H](CC(C)C)C(=O)N[C@H]1C(=O)N[C@@H](CC(N)=O)C(=O)N[C@H]2C(=O)N[C@H]3C(=O)N[C@H](C(=O)N[C@H](C(=O)O)c4cc(O)cc(O)c4-c4cc3ccc4O)[C@H](O)c3ccc(c(Cl)c3)Oc3cc2cc(c3O[C@@H]2O[C@H](CO)[C@@H](O)[C@H](O)[C@H]2O[C@H]2C[C@](C)(N)[C@H](O)[C@H](C)O2)Oc2ccc(cc2Cl)[C@H]1O` [VANCOMYCIN] showed an Activity with Staphylococcus aureus [19] below 50%.
